Data: ChEMBL document CHEMBL1127382, “Synthesis of N-acetylglucosamine-modified ara-C and its effect on ovarian cancer cells” (1994)

Columns and labels:
Format in all cases: functional
G-401 [1] = assay: Tested in vitro against human ovarian cancer cells (G-401) for anticancer activity at dose 1 uM (Cell number 1*10 e-4)
Procedure, shortened: (§1)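 G-401 human ovarian cancer cells seeded at 5 × 10^4 cells/mL in serum-free medium, with or without compound at 0–100 μM. Cultured 3 days at 37 °C under 5% CO₂. Living cells were counted by trypan blue dye exclusion and reported as cell number (×10^-4).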

G-401 [2] = assay: Tested in vitro against human ovarian cancer cells (G-401) for anticancer activity at dose 1 uM in presence of + beta galactosidase (Cell number 1*10 e-4)
Procedure, shortened: (§2)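 G-401 human ovarian cancer cells seeded at 5 × 10^4 cells/mL in serum-free medium with compound (0–100 μM) plus E. coli β-galactosidase at 1 unit/mL. Cultured 3 days at 37 °C under 5% CO₂. Viable cells were counted by trypan blue exclusion and reported as cell number (×10^-4).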

G-401 [3] = assay: Tested in vitro against human ovarian cancer cells (G-401) for anticancer activity at dose 100 uM in presence of + beta galactosidase (Cell number 1*10 e-4); procedure, shortened: as §2
G-401 [4] = assay: Tested in vitro against human ovarian cancer cells (G-401) for anticancer activity at dose 10 uM in presence of + beta galactosidase (Cell number 1*10 e-4); procedure, shortened: as §2
G-401 [5] = assay: Tested in vitro against human ovarian cancer cells (G-401) for anticancer activity at dose 10 uM (Cell number 1*10 e-4); procedure, shortened: as §1
G-401 [6] = assay: Tested in vitro against human ovarian cancer cells (G-401) for anticancer activity at dose 0 uM in presence of + beta galactosidase (Cell number 1*10 e-4); procedure, shortened: as §2
G-401 [7] = assay: Tested in vitro against human ovarian cancer cells (G-401) for anticancer activity at dose 0 uM (Cell number 1*10 e-4); procedure, shortened: as §1
G-401 [8] = assay: Tested in vitro against human ovarian cancer cells (G-401) for anticancer activity at dose 100 uM (Cell number 1*10 e-4); procedure, shortened: as §1

SMILES | Cell number (G-401 [1]) | Cell number (G-401 [2]) | Cell number (G-401 [3]) | Cell number (G-401 [4]) | Cell number (G-401 [5]) | Cell number (G-401 [6]) | Cell number (G-401 [7]) | Cell number (G-401 [8])
Nc1ccn([C@@H]2O[C@H](CO[C@@H]3O[C@H](CO)[C@H](O)[C@H](O)[C@H]3O)[C@@H](O)[C@@H]2O)c(=O)n1 | 41 | 15 | 2 | 6 | 38 | 46 | 55 | 56
Nc1ccn([C@@H]2O[C@H](CO)[C@@H](O)[C@@H]2O)c(=O)n1 [CYTARABINE] | 0 |  |  |  | 0 |  | 55 | 0
